From ChEMBL document CHEMBL1137899, “Glycosylated dihydrochalcones as potent and selective sodium glucose co-transporter 2 (SGLT2) inhibitors” (Bioorg Med Chem Lett, 2004)

Assays:
[1] = target: T1, Sodium/glucose cotransporter 2 (Homo sapiens, UniProt P31639); test: In vitro inhibition of Na-dependent [14C]AMG uptake in CHO-K1 cells expressing human sodium glucose co-transporter 2; assay type: functional, cell-based
T1 sequence (P31639 whole entry): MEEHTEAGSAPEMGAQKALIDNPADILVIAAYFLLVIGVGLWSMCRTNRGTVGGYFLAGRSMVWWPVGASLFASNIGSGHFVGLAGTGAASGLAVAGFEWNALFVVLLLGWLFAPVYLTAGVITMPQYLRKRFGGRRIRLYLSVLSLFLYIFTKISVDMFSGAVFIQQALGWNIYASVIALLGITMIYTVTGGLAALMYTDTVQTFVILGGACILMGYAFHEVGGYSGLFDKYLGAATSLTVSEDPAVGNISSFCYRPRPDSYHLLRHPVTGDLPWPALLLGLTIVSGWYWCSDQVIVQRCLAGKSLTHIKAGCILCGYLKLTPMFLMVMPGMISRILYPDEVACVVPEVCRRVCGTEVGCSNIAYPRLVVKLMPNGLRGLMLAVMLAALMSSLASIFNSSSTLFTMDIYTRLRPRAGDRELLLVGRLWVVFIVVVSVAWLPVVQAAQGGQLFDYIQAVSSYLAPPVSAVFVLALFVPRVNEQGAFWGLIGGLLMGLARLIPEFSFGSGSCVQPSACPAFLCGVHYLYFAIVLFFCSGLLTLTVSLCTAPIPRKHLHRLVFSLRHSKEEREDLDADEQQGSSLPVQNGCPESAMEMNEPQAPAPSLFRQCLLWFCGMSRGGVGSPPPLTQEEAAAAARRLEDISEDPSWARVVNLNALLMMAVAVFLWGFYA
How it was run: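 CHO-K1 cells overexpressing human SGLT2 pre-treated with compound for 15 min with or without NaCl, then labelled with 14C-alpha-methylglucopyranoside (AMG, nonmetabolizable glucose analogue); sodium-dependent uptake of label measured.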

[2] = Metabolic half-life as a measure of human liver microsomal stability was determined at 5 uM; assay type: ADME; details: liver microsomes
[3] = (§1) In vivo ability to induce urinary glucose excretion in male Zucker Diabetic Fatty (ZDF) rats at 3 mg/kg i.v. dose; assay type: ADME, organism-based, Urine; design: dose 3 mg/kg, route intravenous; details: rat, iv
How it was run: (§2)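 Male ZDF rats, 7–8 weeks, fasted 12 h; compound or vehicle (10% Solutol) given i.v. at 2 mL/kg. Oral glucose challenge (4 mL/kg of 50% solution) 1 h later, rats then placed in metabolism cages with free water access; urine collected for 4 h, glucose quantified with Trinder reagent.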

Rattus norvegicus = test: as §1; assay type: functional, Urine; details: route intravenous; how it was run: as §2

Row | Ki [1] [nM] | SMILES | also measured
1 | 70 | O=C(CCc1ccc2ccccc2c1)c1c(O)cc(F)cc1O[C@@H]1O[C@H](CO)[C@@H](O)[C@H](O)[C@H]1O | 
2 | 150 | CC(C)c1cc(O)c(C(=O)CCc2ccc3ccccc3c2)c(O[C@@H]2O[C@H](CO)[C@@H](O)[C@H](O)[C@H]2O)c1 | 
3 | 4 | Cc1cc(O)c(C(=O)CCc2ccc3occc3c2)c(O[C@@H]2O[C@H](CO)[C@@H](O)[C@H](O)[C@H]2O)c1 | half-life at 5 µM [2]: 24 min; Excreted glucose [3]: 1189 mg
4 | 70 | Cc1cc(O)c(C(=O)CCc2ccsc2)c(O[C@@H]2O[C@H](CO)[C@@H](O)[C@H](O)[C@H]2O)c1 | 
5 | 30 | CCOc1ccc(CCC(=O)c2c(O)cc(CC)cc2O[C@@H]2O[C@H](CO)[C@@H](O)[C@H](O)[C@H]2O)cc1 | half-life at 5 µM [2]: > 45 min
6 | 10 | CCc1cc(O)c(C(=O)CCc2ccc3ccccc3c2)c(O[C@@H]2O[C@H](CO)[C@@H](O)[C@H](O)[C@H]2O)c1 | 
7 | 230 | Cc1cc(O)c(C(=O)CCc2ccoc2)c(O[C@@H]2O[C@H](CO)[C@@H](O)[C@H](O)[C@H]2O)c1 | 
8 | 30 | O=C(CCc1ccc2ccccc2c1)c1c(O)cc(Cl)cc1O[C@@H]1O[C@H](CO)[C@@H](O)[C@H](O)[C@H]1O | 
9 | 290 | Cc1cc(N)c(C(=O)CCc2ccc3c(c2)OCCO3)c(O[C@@H]2O[C@H](CO)[C@@H](O)[C@H](O)[C@H]2O)c1 | 
10 | 20 | O=C(CCc1ccc2c(c1)OCCO2)c1c(O)cc(Cl)cc1O[C@@H]1O[C@H](CO)[C@@H](O)[C@H](O)[C@H]1O | 
11 | 9 | Cc1cc(O)c(C(=O)CCc2ccc3c(c2)OCCO3)c(O[C@@H]2O[C@H](CO)[C@@H](O)[C@H](O)[C@H]2O)c1 | Excreted glucose (Rattus norvegicus): 608 mg; half-life at 5 µM [2]: > 45 min
12 | 110 | CCOc1ccc(CCC(=O)c2c(O)cc(C(C)C)cc2O[C@@H]2O[C@H](CO)[C@@H](O)[C@H](O)[C@H]2O)cc1 | 
13 | 10 | CCOc1ccc(CCC(=O)c2c(O)cc(C)cc2O[C@@H]2O[C@H](CO)[C@@H](O)[C@H](O)[C@H]2O)cc1 | half-life at 5 µM [2]: > 45 min
14 | 10 | Cc1cc(O)c(C(=O)CCc2ccc3ccccc3c2)c(O[C@@H]2O[C@H](CO)[C@@H](O)[C@H](O)[C@H]2O)c1 | 
15 | 40 | Cc1cc(O)c(C(=O)CCC2CCCCC2)c(O[C@@H]2O[C@H](CO)[C@@H](O)[C@H](O)[C@H]2O)c1 | 
16 | 10 | CCc1cc(O)c(C(=O)CCc2ccc3c(c2)OCCO3)c(O[C@@H]2O[C@H](CO)[C@@H](O)[C@H](O)[C@H]2O)c1 | 
17 | 1280 | CCOc1ccc(CCC(=O)c2c(N)cc(C)cc2O[C@@H]2O[C@H](CO)[C@@H](O)[C@H](O)[C@H]2O)cc1 | 
18 | 520 | Cc1cc(N)c(C(=O)CCc2ccc3ccccc3c2)c(O[C@@H]2O[C@H](CO)[C@@H](O)[C@H](O)[C@H]2O)c1 | 
19 | 80 | CCOc1ccc(CCC(=O)c2c(O)cc(Cl)cc2O[C@@H]2O[C@H](CO)[C@@H](O)[C@H](O)[C@H]2O)cc1 | 
20 | > 1700 | CCOc1ccc(CCC(=O)c2c(Cl)cccc2O[C@@H]2O[C@H](CO)[C@@H](O)[C@H](O)[C@H]2O)cc1 | 
21 | 20 | CC(C)c1cc(O)c(C(=O)CCc2ccc3c(c2)OCCO3)c(O[C@@H]2O[C@H](CO)[C@@H](O)[C@H](O)[C@H]2O)c1 | 
22 | > 1700 | O=C(CCc1ccc2ccccc2c1)c1c(Cl)cccc1O[C@@H]1O[C@H](CO)[C@@H](O)[C@H](O)[C@H]1O | 
23 | > 1700 | O=C(CCc1ccc2c(c1)OCCO2)c1c(Cl)cccc1O[C@@H]1O[C@H](CO)[C@@H](O)[C@H](O)[C@H]1O | 
